Active and inactive are the calls of the source. No cut-off for these calls is given here.
Assays:
[1] = system: Plasmodium falciparum; experiment: Antimalarial activity against Plasmodium falciparum K1 by automated image mining based cytological profiling assay; type: functional, organism-based
Method in brief: (§1)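 Parasite cultures in 384-well format, read by automated imaging. Infected erythrocytes detected by DAPI nuclear staining against WGA-AlexaFluor 488 host-cell stain, and viability by Mitotracker Red CMXRos. Total culture parasitaemia quantified. EC50 given as mean±SD of two independent experiments, each in duplicate.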

[2] = system: Plasmodium falciparum; experiment: Antimalarial activity against Plasmodium falciparum W2 by automated image mining based cytological profiling assay; type: functional, organism-based; method in brief: as §1
[3] = system: Plasmodium falciparum; experiment: Antimalarial activity against Plasmodium falciparum HB3 by automated image mining based cytological profiling assay; type: functional; method in brief: as §1
[4] = Selectivity index, ratio of CC50 for human HepG2 cells to EC50 for Plasmodium falciparum; type: toxicity, cell-based; conditions: read-out: Ratio CC50/EC50
Method in brief: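 Ratio of HepG2 CC50 (resazurin assay) to the highest EC50 among P. falciparum K1, HB3 and W2. Parasite EC50 values are means of two independent experiments, each run in duplicate.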

[5] = system: Plasmodium falciparum; experiment: Antimalarial activity against tightly synchronized Plasmodium falciparum K1 assessed as parasite stage accumulation index at early ring stages at 10 uM treated at 6 to 30 hrs post-invasion by automated image mining based cytological profiling assay; type: functional, organism-based
[6] = system: Plasmodium falciparum; experiment: Antimalarial activity against tightly synchronized Plasmodium falciparum K1 assessed as parasite stage accumulation index at late ring stages at 10 uM treated at 6 to 30 hrs post-invasion by automated image mining based cytological profiling assay; type: functional, organism-based
[7] = system: Plasmodium falciparum; experiment: Antimalarial activity against tightly synchronized Plasmodium falciparum K1 assessed as parasite stage accumulation index at trophozoites stages at 10 uM treated at 6 to 30 hrs post-invasion by automated image mining based cytological profiling assay; type: functional, organism-based
[8] = system: Plasmodium falciparum; experiment: Antimalarial activity against tightly synchronized Plasmodium falciparum K1 assessed as parasite stage accumulation index at schizonts stages at 10 uM treated at 6 to 30 hrs post-invasion by automated image mining based cytological profiling assay; type: functional, organism-based
[9] = Stability in human liver microsomes assessed as remaining compound level at 1 uM incubated for 5 mins in presence of NADPH measured after 30 mins by LC/MS/MS method; type: ADME; conditions: read-out: Stability
Method in brief: (§2)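 Percent parent compound remaining after 30 min incubation with liver microsomes; n = 3.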

[10] = Stability in mouse liver microsomes assessed as remaining compound level at 1 uM incubated for 5 mins in presence of NADPH measured after 30 mins by LC/MS/MS method; type: ADME; conditions: read-out: Stability; method in brief: as §2
[11] = Tmax in Sprague-Dawley rat at 1 mg/kg, ip; type: ADME, organism-based; parameters: dose 1 mg/kg, route intraperitoneal; conditions: in vivo
[12] = Tmax in Sprague-Dawley rat at 5 mg/kg, ip; type: ADME, organism-based; parameters: dose 5 mg/kg, route intraperitoneal; conditions: in vivo
[13] = Cmax in Sprague-Dawley rat at 1 mg/kg, ip; type: ADME, organism-based; parameters: dose 1 mg/kg, route intraperitoneal; conditions: in vivo
[14] = Cmax in Sprague-Dawley rat at 5 mg/kg, ip; type: ADME, organism-based; parameters: dose 5 mg/kg, route intraperitoneal; conditions: in vivo
[15] = AUC in Sprague-Dawley rat at 1 mg/kg, ip; type: ADME, organism-based; parameters: dose 1 mg/kg, route intraperitoneal; conditions: plasma
[16] = AUC in Sprague-Dawley rat at 5 mg/kg, ip; type: ADME, organism-based; parameters: dose 5 mg/kg, route intraperitoneal; conditions: plasma
[17] = Half life in Sprague-Dawley rat at 1 mg/kg, ip; type: ADME, organism-based; parameters: dose 1 mg/kg, route intraperitoneal; conditions: in vivo
[18] = Half life in Sprague-Dawley rat at 5 mg/kg, ip; type: ADME, organism-based; parameters: dose 5 mg/kg, route intraperitoneal; conditions: in vivo
[19] = system: Plasmodium chabaudi; experiment: Antimalarial activity against Plasmodium chabaudi infected in BALB/c mouse assessed as reduction in parasitaemia level treated intraperitoneally on day 1 to day 3 post-infection measured on day 4 post-infection by Giemsa staining based light microscopy; type: functional
Method in brief: (§3)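 Groups of five BALB/c mice infected i.p. with 2 × 10^7 P. chabaudi-parasitized erythrocytes. Day 1 pre-treatment parasitaemia read from tail-blood thin smears, then i.p. dosing at 0.03, 0.3, 3, 10 or 30 mg/kg, repeated for two more days. Day 4 parasitaemia scored by light microscopy of Giemsa-stained thin smears; dose-response evaluated by probit analysis.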

[20] = system: Plasmodium chabaudi; experiment: Antimalarial activity against Plasmodium chabaudi infected in BALB/c mouse assessed as reduction in accumulation of ring-stage parasites level at 3 to 30 mg/kg, ip treated on day 1 to day 3 post-infection measured on day 4 post-infection by Giemsa staining based light microscopy; type: functional, organism-based; method in brief: as §3
[21] = system: Plasmodium chabaudi; experiment: Antimalarial activity against Plasmodium chabaudi infected in BALB/c mouse assessed as reduction in blood parasitaemia level at 3 to 30 mg/kg, ip treated on day 1 to day 3 post-infection measured on day 4 post-infection by Giemsa staining based light microscopy; type: functional, organism-based; method in brief: as §3

EC50 [1]: 92 nM
EC50 [2]: 80 nM
EC50 [3]: 80 nM
remaining at 30 min, 1 µM [9]: 89%
remaining at 0.5 h, 1 µM [10]: 81.6%
Tmax [11]: 3.4 h
Tmax [12]: 4 h
Cmax [13]: 1030 ng/mL
Cmax [14]: 3070 ng/mL
AUC [15]: 8200 ng·h/mL
AUC [16]: 26600 ng·h/mL
half-life [17]: 6.36 h
half-life [18]: 5.78 h
SMILES: COc1ccc(CO[C@@H]([C@H](COC(c2ccccc2)(c2ccccc2)c2ccccc2)N=[N+]=[N-])[C@H](OCc2ccc(OC)cc2)c2cnc(N(C)C)nc2)cc1
selectivity ratio [4]: > 1000
Activity [5]: Active
Activity [6]: Active
Activity [7]: Active
Activity [8]: Active
inhibition [19]: Dose dependent effect
ED50 ([19]; ip): 0.12 mg/kg
inhibition [20]: Active
inhibition [21]: Active
